In this assay the target is Neuromedin-U receptor 2 (Homo sapiens, UniProt Q9GZQ4). In words: Agonist activity at human NMU2R transfected in HEK293 cells after 7 hrs by luciferase reporter gene assay. Format: cell-based. The settings on record: read-out: EC50. In outline:
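HEK-293 cells were stably co-transfected with a reporter gene construct and human NMU2R cDNA in pcDNA3.1(+), maintained under G418 selection at 37 °C in 5% CO2, then seeded and incubated overnight. Compounds were added at various concentrations for 7 h at 37 °C, followed by Bright-Glo luciferase read-out. Forskolin and NMU served as positive controls. EC50 was fitted by four-parameter logistic regression; means ± SEM of three independent experiments.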
For orientation: Reporter assays use an easily measured gene product as a stand-in for the process of interest.

pEC50: −log10 of the molar value.

For three compounds, EC50 results are on record in ChEMBL document CHEMBL3351764, “Design, synthesis and biological activity of flavonoid derivatives as selective agonists for neuromedin U 2 receptor” (Bioorg Med Chem, 2014).

Neuromedin-U receptor 2, sequence (Q9GZQ4 whole entry): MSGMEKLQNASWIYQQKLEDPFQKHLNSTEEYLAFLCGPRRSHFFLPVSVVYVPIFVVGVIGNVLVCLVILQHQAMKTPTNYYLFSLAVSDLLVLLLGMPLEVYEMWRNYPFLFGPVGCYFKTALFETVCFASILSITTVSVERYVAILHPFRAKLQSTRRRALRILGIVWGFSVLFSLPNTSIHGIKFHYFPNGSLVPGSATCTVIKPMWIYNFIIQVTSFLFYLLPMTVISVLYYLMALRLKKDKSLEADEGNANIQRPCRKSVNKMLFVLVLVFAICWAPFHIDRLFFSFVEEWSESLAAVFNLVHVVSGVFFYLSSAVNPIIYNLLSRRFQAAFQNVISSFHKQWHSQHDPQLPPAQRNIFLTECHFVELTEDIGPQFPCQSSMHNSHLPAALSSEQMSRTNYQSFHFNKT

As to H-FRVDEEFQSPFASQSRGYFLFRPRN-NH2, the pEC50 was 5.21.

On to `C[C@@H]1O[C@@H](OC[C@H]2O[C@@H](Oc3c(-c4ccc(O)c(O)c4)oc4cc(O)cc(O)c4c3=O)[C@H](O)[C@@H](O)[C@@H]2O)[C@H](O)[C@H](O)[C@H]1O` [RUTIN], for which the pEC50 was 2.92.

Take `CNCC(O)c1ccc(O)cc1` (stereo not drawn) [OXEDRINE]: the pEC50 was 5.18.

One may read the pEC50 as the EC50 on a negative log10 scale, so that one unit is a factor of ten.
